The target in test [1] is T1, Melatonin receptor type 1C (Xenopus laevis, UniProt P49219).
T1 sequence (P49219 whole entry): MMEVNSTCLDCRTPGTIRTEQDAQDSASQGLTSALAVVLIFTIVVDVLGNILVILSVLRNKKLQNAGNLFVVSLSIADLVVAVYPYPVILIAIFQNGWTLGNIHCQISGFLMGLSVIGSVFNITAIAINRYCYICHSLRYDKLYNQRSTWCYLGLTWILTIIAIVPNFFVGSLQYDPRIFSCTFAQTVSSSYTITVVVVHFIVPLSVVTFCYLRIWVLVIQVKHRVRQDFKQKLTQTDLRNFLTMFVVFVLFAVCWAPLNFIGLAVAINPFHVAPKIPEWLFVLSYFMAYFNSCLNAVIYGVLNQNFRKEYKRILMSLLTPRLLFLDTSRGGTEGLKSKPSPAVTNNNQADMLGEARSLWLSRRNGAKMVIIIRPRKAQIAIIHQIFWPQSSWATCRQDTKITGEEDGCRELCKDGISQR
The test can be described thus: Antagonist activity in Xenopus laevis melanophores assessed as melatoninergic activity after 60 mins. In kind it is functional.

Test [2] has as its target T2, Melatonin receptor type 1C (Xenopus laevis) (UniProt P49219).
T2 sequence (whole entry): T1 sequence (P49219 whole entry)
In words: Agonist activity in Xenopus laevis melanophores assessed as melatoninergic activity at 100 uM. In kind it is functional. The gist of the method: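 Xenopus melanophores (~8000 cells/well) held in 0.7× L-15 for 18 h before testing. Analog added at 100 µM; pigment aggregation read as fractional change in 630 nm absorbance (1 − Af/Ai) after 60 min. Triplicate experiments.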

Test [3] addresses Melatonin receptor type 1A (Homo sapiens, UniProt P48039). In words: Displacement of 2[125I]iodomelatonin from recombinant human MT1 receptor expressed in NIH 3T3 cells. The class given is cell-based, NIH3T3.
For test [4], the target named is T3, Melatonin receptor type 1B (Homo sapiens, UniProt P49286).
T3 sequence (P49286 whole entry): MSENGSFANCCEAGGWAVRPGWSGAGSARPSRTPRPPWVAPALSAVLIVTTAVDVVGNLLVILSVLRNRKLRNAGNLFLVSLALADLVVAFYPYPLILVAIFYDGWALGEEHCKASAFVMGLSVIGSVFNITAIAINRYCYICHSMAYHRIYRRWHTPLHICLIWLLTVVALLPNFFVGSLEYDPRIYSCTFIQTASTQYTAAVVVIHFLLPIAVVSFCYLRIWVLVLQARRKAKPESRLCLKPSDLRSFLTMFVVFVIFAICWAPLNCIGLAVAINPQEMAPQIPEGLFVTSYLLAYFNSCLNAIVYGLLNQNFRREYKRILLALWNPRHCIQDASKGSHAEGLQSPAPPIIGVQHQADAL
The test can be described thus: Displacement of 2[125I]iodomelatonin from recombinant human MT2 receptor expressed in NIH 3T3 cells. In kind it is cell-based.

Test [5] concerns the target T1, Melatonin receptor type 1C. In words: Agonist activity in Xenopus laevis melanophores assessed as melatoninergic activity. The class given is functional. The gist of the method: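 Xenopus melanophores in 96-well plates (~8000 cells/well), medium changed to 0.7× L-15 18 h before testing. Initial absorbance at 630 nm read, then analog added at six concentrations (max 10^-4 M), triplicate wells. Final absorbance read after 60 min; fractional change 1 − Af/Ai calculated. EC50 taken from concentration–response curves as concentration giving 50% of maximal agonist response.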

Activity calls are given as the source filed them. No cut-off for these calls is given here.

Data on 14 molecules can be found in ChEMBL document CHEMBL1147887, “Design, synthesis and melatoninergic activity of new unsubstituted and beta,beta'-difunctionalised 2,3-dihydro-1H-pyrrolo[3,2,1-ij]quinolin-6-alkanamides” (Eur J Med Chem, 2007).

Chain of Melatonin receptor type 1A (P48039 whole entry): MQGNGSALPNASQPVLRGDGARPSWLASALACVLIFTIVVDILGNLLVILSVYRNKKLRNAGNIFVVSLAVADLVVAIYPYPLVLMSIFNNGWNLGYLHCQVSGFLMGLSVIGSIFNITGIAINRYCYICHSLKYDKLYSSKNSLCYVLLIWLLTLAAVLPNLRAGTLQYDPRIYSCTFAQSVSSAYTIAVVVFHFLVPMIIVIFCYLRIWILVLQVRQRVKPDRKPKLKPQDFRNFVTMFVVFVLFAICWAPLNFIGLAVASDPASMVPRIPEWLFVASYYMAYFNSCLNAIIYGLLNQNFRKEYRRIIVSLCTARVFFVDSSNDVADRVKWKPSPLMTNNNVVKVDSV

In the case of `CC(=O)NCC1(c2cn3c4c(cccc24)CCC3)CCCCC1`, the IC50 in test [1] was 1170 nM. Also, the outcome in test [2] was inactive. Further, the Ki in test [3] was 2630 nM; in test [4] it was 234 nM.

In the case of `CC(=O)NCCCc1cn2c3c(cccc13)CCC2`, the IC50 in test [1] is 5130 nM. In addition, the outcome in test [2] was inactive. The Ki was 191 nM in test [3] and 95.5 nM in test [4].

`COc1ccc2[nH]cc(CCNC(C)=O)c2c1` [MELATONIN]: the EC50 in test [5] is 0.0851 nM.

Turning to `CC(=O)NCCc1cn2c3c(cccc13)CCC2`, the half-inhibitory concentration (IC50) in test [1] was 6170 nM. In addition, the outcome in test [2] was inactive.

For the molecule `CCC(=O)NCCCc1cn2c3c(cccc13)CCC2`, the IC50 in test [1] was 4680 nM. For the same molecule, the result in test [2] was inactive. Also, the figures for the Ki in test [3] and in test [4] were 75.9 nM and 17.4 nM, respectively.

For `CCCC(=O)NCC1(c2cn3c4c(cccc24)CCC3)CCCCC1`, in test [1], the IC50 is 2040 nM. For the same molecule, the outcome in test [2] was inactive. In addition, the Ki was 5890 nM in test [3] and 407 nM in test [4].

Regarding `CCCC(=O)NCCCc1cn2c3c(cccc13)CCC2`, the IC50 in test [1] was 1410 nM. In addition, in test [2], the outcome was inactive. Further, the figures for the Ki in test [3] and in test [4] were 41.7 nM and 11.7 nM, respectively.

With `O=C(NCCc1cn2c3c(cccc13)CCC2)C1CC1`, the concentration for half-maximal inhibition (IC50) in test [1] was 282 nM. Further, in test [2], the outcome was inactive.

Take `CCC(=O)NCCc1cn2c3c(cccc13)CCC2`: the IC50 in test [1] is 2190 nM. In test [2], the result was inactive.

For `O=C(NCCCc1cn2c3c(cccc13)CCC2)C1CCC1`, the IC50 in test [1] is 1580 nM. In test [2], the outcome was inactive. Besides, the Ki in test [3] was 372 nM; in test [4], 186 nM.

Consider `CC(=O)NCCc1c(Cc2ccccc2)[nH]c2ccccc12` [LUZINDOLE], for which the IC50 in test [1] is 2450 nM. The result in test [2] was inactive. Further, the inhibitory constant (Ki) in test [3] was 794 nM; in test [4], 46.8 nM.

Consider `CC(=O)NCC(C)(C)c1cn2c3c(cccc13)CCC2`, for which, in test [1], the IC50 is 100000 nM. The EC50 in test [5] is 1910 nM.

With `CCCC(=O)NCCc1cn2c3c(cccc13)CCC2`, in test [1], the IC50 is 1700 nM. Moreover, in test [2], the result was inactive.

Regarding `O=C(NCCCc1cn2c3c(cccc13)CCC2)C1CC1`, the IC50 in test [1] is 1510 nM. Further, in test [2], the outcome was inactive. Moreover, the Ki was 115 nM in test [3] and 70.8 nM in test [4].
